bIAP activator: intestinal alkaline phosphatase (bovine) activation; purified bovine IAP, CDP-star luminescence, 30 min; active compounds read high; fold of DMSO-control signal, blank-subtracted; activation factor at 20 µM; 200,000 tested, 0.17% active; AID 1016;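 active means activation factor of 2 or more at 20 µM, a signal rise over negative controls twice the positive control's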
bIAP inhibitor: intestinal alkaline phosphatase (bovine) inhibition. purified bovine IAP, CDP-star luminescence, 30 min. inhibition, % at 20 µM. 190,000 tested, under 10 active. AID 1019;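 active means over 50% inhibition of intestinal alkaline phosphatase at 20 µM in the single-dose screen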
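System: Purified bovine intestinal alkaline phosphatase (IAP) enzyme | Input: IAP diluted 1/65,000,000 in the well | Also added: CDP-star chemiluminescent phosphatase substrate, 30 µM final | Dosing: 20 µM single dose | Times: Enzyme reaction for 30 min at room temperature | Detection: Luminescence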
mIAP activ: increases mouse intestinal alkaline phosphatase activity | muIAP, CDP-Star luminescence, 30 min; active compounds read high; 1 = vehicle-only enzyme signal, 0 = enzyme-free wells | activation factor at 10 µM | 330,000 tested, 0.24% active;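 active means activation factor of at least 2 at 20 µM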
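System: mouse IAP enzyme. Reagent: CDP-Star chemiluminescent phosphatase substrate. Benchmarks: DMSO wells, no-enzyme wells. Times: 30 min enzyme-substrate-compound incubation at room temperature. Detection: luminescence from enzymatic CDP-Star hydrolysis. Doses: test compounds delivered from DMSO solution.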
mIAP block: blocks mouse intestinal alkaline phosphatase. purified mouse IAP, CDP-Star luminescence, 30 min. inhibition, % at 10 µM. 330,000 tested, 0.2% active;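 active means inhibition of at least 40% at 10 µM in the primary screen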;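 further: plate controls were DMSO with enzyme for no effect and no enzyme wells for full effect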
hIAP activ: human IAP activation; AID 2524; purified human IAP, CDP-Star luminescence, 30 min; active compounds read high; 1 = vehicle-only enzyme, 0 = enzyme-free background; 330,000 tested, 0.16% active; P09923; activation factor at 10 µM;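 active means activation factor of the enzyme at least 2-fold when tested at 20 µM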
Target sequence (P09923 whole entry, looked up): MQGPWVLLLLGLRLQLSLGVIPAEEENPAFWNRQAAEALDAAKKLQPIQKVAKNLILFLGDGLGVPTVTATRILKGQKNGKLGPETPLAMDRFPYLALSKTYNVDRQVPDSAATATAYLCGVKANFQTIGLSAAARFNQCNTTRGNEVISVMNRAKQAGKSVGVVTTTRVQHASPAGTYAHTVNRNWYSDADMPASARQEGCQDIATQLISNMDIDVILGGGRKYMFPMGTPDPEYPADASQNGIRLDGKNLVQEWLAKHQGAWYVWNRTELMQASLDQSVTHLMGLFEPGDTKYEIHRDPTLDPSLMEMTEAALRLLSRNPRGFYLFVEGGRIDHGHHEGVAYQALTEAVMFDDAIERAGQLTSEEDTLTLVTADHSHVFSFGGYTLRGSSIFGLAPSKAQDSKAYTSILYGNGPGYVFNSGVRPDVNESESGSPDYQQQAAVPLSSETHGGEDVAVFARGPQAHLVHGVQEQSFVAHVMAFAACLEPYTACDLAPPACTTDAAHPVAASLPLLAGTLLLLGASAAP
hIAP inh: human IAP inhibition; 330,000 tested, 0.12% active; P09923; purified IAP, CDP-Star luminescence, 30 min; inhibition, % at 10 µM; AID 2544;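 active means inhibition reaching a set limit with compound at 10 µM in the primary screen, cut at about 35% in these data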;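 further: plate controls were DMSO wells with enzyme for no effect and no-enzyme buffer wells for full effect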
* hit, by the source's call; i = inactive; · = not tested or not shown. The list is not random: actives were taken first. Their share in the collection is about 0.79%.

SMILES | bIAP activator | bIAP inhibitor | mIAP activ | mIAP block | hIAP activ | hIAP inh
CC1CCCCC1NC(=S)Nc1cccc(S(=O)(=O)N(C)C)c1 (stereo unspecified) | 0.8 | 24 | 2.9* | -192 | 1.1 | -12
CC[C@H](C)[C@@H](C(=O)NCCCCCCCCCCC(=O)N1CCN(C(=O)OC(C)(C)C)CC1)n1cc(CCCCCNC(=O)OC(C)(C)C)nn1 | · | · | 2.5* | -150 | 0.99 | 0
COc1cc(NC(=S)NCCC(c2ccccc2)c2ccccc2)c(OC)cc1Cl | 1 | 2 | 3.5* | -248 | 0.99 | 1
CCc1nnc(NC(=O)CC23CC4CC(CC(Br)(C4)C2)C3)s1 | · | · | 1 | -1 | 1 | 0
Cc1ccc(/C=N\NC(=O)CNC(=O)C23CC4CC(CC(C4)C2)C3)o1 | · | · | 1 | -1 | 1.4 | -45
COc1ccc2[nH]c3c(NCCC4=CCCCC4)ncnc3c2c1 | 2.1* | -113 | · | · | · | ·
CC1Cc2ccccc2N1C(=O)CSc1nnc(Cc2ccccc2)n1CCc1ccccc1 (stereo unspecified) | 5.4* | -442 | · | · | · | ·
C#CCOCCOCCOCCNc1nc(N2CCN(C(=O)CCCCCCCCCCNC(=O)[C@H](CO)n3cc(CCCSC)nn3)CC2)nc(N2CCN(C(=O)CCCCCCCCCCNC(=O)[C@H](CCCCN)n3cc(CCO)nn3)CC2)n1 | · | · | 1.4 | -36 | 0.96 | 4
CCCCN(C(=O)c1ccccc1OCc1ccc(F)cc1)c1c(N)n(CC(C)C)c(=O)[nH]c1=O | · | · | 1.2 | -18 | 1.4 | -41
NC1=NC2(CCN(Cc3ccccc3)CC2)n2c(nc3ccccc32)N1 | 3.5* | -255 | 0.91 | 10 | 1.1 | -5
Cc1cc(Br)ccc1NC(=O)CNC(=O)c1cnn(C)c1 | · | · | 0.88 | 12 | 0.94 | 6
S=C(Nc1cccc(Cl)c1)NC1CC2CCCC(C1)N2C1CCCC1 (stereo unspecified) | 1 | -1 | 2.2* | -120 | 1 | -4
N#CCc1ccc(NC(=O)Nc2cccc(Cl)c2)cc1 | 0.9 | 7 | 2.8* | -176 | 1.4 | -39
Cc1sc2ncnc(N3CCC(C(=O)Nc4nc(-c5cccs5)cs4)CC3)c2c1C | · | · | 1.1 | -14 | 1.2 | -22
COc1ccc(C(C(=O)NCCC(C)C)N(CCO)C(=O)c2snc(C(N)=O)c2N)cc1 (stereo unspecified) | · | · | 1.3 | -28 | 1.3 | -32
CCN(C(=O)CSc1nnc(-c2ccc3c(c2)OCO3)o1)C1CCS(=O)(=O)C1 (stereo unspecified) | · | · | 1.1 | -7 | 0.96 | 4
CN(C)c1ccc(/C=C(/C(=O)c2ccc(Cl)cc2Cl)n2cncn2)cc1 | 0.9 | 6 | 0.58 | 42* | 0.75 | 25
COc1ccc(N2CSC3=C(C#N)C(c4cccs4)CC(=O)N3C2)cc1 (stereo unspecified) | 1.1 | -10 | 0.56 | 44* | 0.76 | 24
Cc1csc(NC(=O)Nc2cccc(Cl)c2)n1 | 2.2* | -123 | 1.2 | -18 | 1.2 | -16
O=C(/C=C/c1ccc(O)c(O)c1)OCCc1ccccc1 | · | · | 0.85 | 15 | 0.71 | 29
CCn1cc(C(=O)NCCC(=O)NC(C)C)c(=O)c2cc3c(cc21)OCO3 | · | · | 0.96 | 4 | 0.9 | 10
Cn1c(=O)[nH]c(=O)c2c1nc(NCCCn1ccnc1)n2Cc1ccccc1 | 2.5* | -148 | 1.1 | -11 | 1.2 | -23
Cc1cc(N2C(=O)C(O)=C(C(=O)c3cc4ccccc4o3)C2c2cccc(Cl)c2)no1 (stereo unspecified) | · | · | 0.87 | 13 | 0.94 | 6
Cc1ccc(NC(=S)NC2CCCCC2)cc1S(=O)(=O)N(C)C | 1.2 | -23 | 2.4* | -136 | 1.4 | -35
CCn1cc(S(=O)(=O)NCCc2ccc(OC)c(OC)c2)cn1 | · | · | 1 | -2 | 1.2 | -24
SMILES | bIAP activator | bIAP inhibitor | mIAP activ | mIAP block | hIAP activ | hIAP inh
O=S(=O)(Nc1nc2ccccc2nc1NCc1ccco1)c1ccc(Cl)cc1 | 1.1 | -14 | 0.9 | 10 | 1.1 | -9
CC(C)c1ccc(OCC(=O)Nc2c3c(nn2C(C)(C)C)CS(=O)(=O)C3)cc1 | · | · | 0.97 | 3 | 1 | -4
O=C(O)c1ccccc1C(=O)Nc1ccc(Br)c(C(F)(F)F)c1 | · | · | 1.1 | -9 | 0.96 | 4
O=C(Nc1cccnc1)Nc1cc(Cl)cc(Cl)c1 | 1.1 | -6 | 2.5* | -146 | 1 | -2
CCCCN(C)C(=O)c1ccc2c(c1)S(=O)(=O)c1ccccc1C2=O | · | · | 0.98 | 2 | 0.94 | 6
Cc1nn(C)cc1/C=N\NC(=O)c1ccc2c(c1)c(C)c(C)n2Cc1ccccc1 | 8.3* | i | 2.3* | -130 | 1.2 | -20
COc1ccc(-c2csc(Nc3ccc(S(N)(=O)=O)cc3)n2)cc1 | 0.8 | 21 | 1.1 | -15 | 1.1 | -13
Cc1c(/C=N/NC(=O)CNc2ccccc2)c2ccccn2c1C(=O)c1ccc(Cl)cc1 | 10* | i | 0.82 | 18 | 0.88 | 12
NC(=O)C1CCN(C(=O)CC(c2ccccc2)c2ccccc2)CC1 | · | · | 1.1 | -7 | 1.3 | -27
O=C(O)c1cccc2c1/C(=N/Nc1ccc([N+](=O)[O-])cc1[N+](=O)[O-])c1ccccc1-2 | · | · | 0.93 | 7 | 0.83 | 17
COc1ccc(-n2c(C)cc(/C=C3\SC(=S)NC3=O)c2C)cc1 | 0.5 | 45 | 0.73 | 27 | 1.1 | -10
Cc1noc(C)c1NC(=O)N(C)C[C@H]1Oc2ccc(NC(=O)Nc3ccc(C(F)(F)F)cc3)cc2C(=O)N([C@H](C)CO)C[C@@H]1C | · | · | 2.5* | -155 | 1.1 | -10
C=CCn1c(CNS(=O)(=O)c2ccc(F)cc2)n[nH]c1=S | · | · | 1.1 | -6 | 0.91 | 9
S=C(NCc1cccs1)Nc1cc(Cl)cc(Cl)c1 | · | · | 4* | -300 | 1.1 | -10
O=C(Nc1cc2c3c(c1)CC(=O)N3CCC2)c1ccc(Br)o1 | · | · | 0.98 | 2 | 1 | -3
S=C(NCc1ccc2c(c1)OCO2)Nc1ccc(-c2nc3ccccc3[nH]2)cc1 | 0.9 | 7 | 2.3* | -131 | 1.2 | -20
Cc1ccc(C(=O)NNC(=O)c2csc(N3CCOCC3)n2)o1 | · | · | 0.87 | 13 | 1.9 | -90
O=C(CN1CCN(S(=O)(=O)c2ccc(F)c(Cl)c2)CC1)N1CCNC1=O | · | · | 0.87 | 13 | 1.1 | -14
CCOC(=O)c1cc(C)sc1NC(=O)CSC1=NCCS1 | · | · | 0.99 | 1 | 0.87 | 13
Fc1ccc(NC(=S)NC2CC3CCCC(C2)N3Cc2cccs2)cc1 (stereo unspecified) | 1.4 | -41 | 2.8* | -181 | 1.1 | -8
COc1cc(NC(=O)CSCc2cnn(-c3ccccc3)c2-n2cccc2)cc(OC)c1 | 4.1* | -305 | 1.3 | -25 | 1.2 | -18
Cc1ccc(C)c(NC(=O)C(=O)NCC2CCCN2S(=O)(=O)c2cccs2)c1 (stereo unspecified) | · | · | 0.94 | 6 | 0.97 | 3
CCOc1ccc(N(C)Cc2cc(=O)oc3ccc(OCC)cc23)cc1 | · | · | 0.97 | 3 | 0.85 | 15

Screening results as filed in PubChem BioAssay.
